Eleven compounds from ChEMBL document CHEMBL1145888, “Prazosin-related compounds. Effect of transforming the piperazinylquinazoline moiety into an aminomethyltetrahydroacridine system on the affinity for alpha1-adrenoreceptors” (J Med Chem, 2003) can be followed below.

Assay [1] has as its target T1, Alpha-1D adrenergic receptor (Homo sapiens, UniProt P25100).
T1 sequence (P25100 whole entry): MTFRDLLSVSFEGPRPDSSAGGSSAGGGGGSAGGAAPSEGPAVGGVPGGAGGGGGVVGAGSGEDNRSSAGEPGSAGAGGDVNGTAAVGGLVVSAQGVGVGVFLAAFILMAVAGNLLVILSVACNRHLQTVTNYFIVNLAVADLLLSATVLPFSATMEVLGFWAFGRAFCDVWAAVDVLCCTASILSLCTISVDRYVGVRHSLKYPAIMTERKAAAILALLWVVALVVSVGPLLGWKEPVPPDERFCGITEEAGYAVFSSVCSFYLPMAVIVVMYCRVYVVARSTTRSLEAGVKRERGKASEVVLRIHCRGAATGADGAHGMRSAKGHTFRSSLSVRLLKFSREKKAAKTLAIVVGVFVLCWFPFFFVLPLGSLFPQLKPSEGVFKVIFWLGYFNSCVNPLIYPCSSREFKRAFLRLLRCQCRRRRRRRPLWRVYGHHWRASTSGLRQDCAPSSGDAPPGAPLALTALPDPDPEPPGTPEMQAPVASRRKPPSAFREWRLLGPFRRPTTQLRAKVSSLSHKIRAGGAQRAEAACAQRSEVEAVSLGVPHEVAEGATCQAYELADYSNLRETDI
Description: Binding affinity measured in CHO cells expressing human cloned Alpha-1D adrenergic receptor expressed as pKi. The assay is classed as cell-based.

In assay [2] the target is T2, Alpha-1A adrenergic receptor (Homo sapiens, UniProt P35348).
T2 sequence (P35348 whole entry): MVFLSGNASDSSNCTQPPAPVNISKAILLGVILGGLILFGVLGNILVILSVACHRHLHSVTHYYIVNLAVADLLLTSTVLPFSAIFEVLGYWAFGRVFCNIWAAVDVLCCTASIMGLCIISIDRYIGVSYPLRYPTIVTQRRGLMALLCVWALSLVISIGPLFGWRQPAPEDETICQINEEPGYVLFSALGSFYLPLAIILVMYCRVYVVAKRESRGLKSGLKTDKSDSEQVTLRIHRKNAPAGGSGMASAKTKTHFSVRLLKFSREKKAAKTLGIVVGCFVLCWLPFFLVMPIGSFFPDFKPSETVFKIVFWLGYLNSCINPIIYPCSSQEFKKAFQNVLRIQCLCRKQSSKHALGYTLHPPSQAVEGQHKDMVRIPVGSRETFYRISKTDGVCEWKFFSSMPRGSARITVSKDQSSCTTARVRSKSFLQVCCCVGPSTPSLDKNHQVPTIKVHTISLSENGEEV
The assay can be described thus: Binding affinity measured in CHO cells expressing human cloned Alpha-1A adrenergic receptor expressed as pKi. Format: cell-based.

In assay [3] the target is T3, Alpha-1D adrenergic receptor (Rattus norvegicus) (UniProt P23944).
T3 sequence (whole entry): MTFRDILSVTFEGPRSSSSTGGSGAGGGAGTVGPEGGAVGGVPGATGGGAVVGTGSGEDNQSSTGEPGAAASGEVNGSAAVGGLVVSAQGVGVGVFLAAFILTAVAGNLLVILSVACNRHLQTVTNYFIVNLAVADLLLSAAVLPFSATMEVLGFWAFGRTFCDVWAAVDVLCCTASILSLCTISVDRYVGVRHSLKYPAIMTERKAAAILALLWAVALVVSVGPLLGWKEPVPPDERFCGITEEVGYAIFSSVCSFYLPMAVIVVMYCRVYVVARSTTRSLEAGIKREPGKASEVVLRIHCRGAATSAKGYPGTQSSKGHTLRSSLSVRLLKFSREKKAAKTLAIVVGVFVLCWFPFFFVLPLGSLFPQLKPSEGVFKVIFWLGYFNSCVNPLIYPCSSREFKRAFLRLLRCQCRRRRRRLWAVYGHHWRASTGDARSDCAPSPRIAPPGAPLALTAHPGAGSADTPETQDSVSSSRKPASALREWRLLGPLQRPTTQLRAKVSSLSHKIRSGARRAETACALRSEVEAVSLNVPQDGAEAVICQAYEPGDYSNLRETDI
Description: Affinity was evaluated against Alpha-1D adrenergic receptor in isolated rat aorta expressed as pKB. The assay is classed as tissue-based. In short, it runs like this: (§1)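 Isolated rat tissue; isometric contractions recorded via force transducer, with parallel tissues receiving no antagonist to check for sensitivity drift. A control agonist cumulative concentration-response curve was run, then antagonist equilibrated 30 min before a repeat curve. Responses were taken as % of the control maximum. pKB (±SE) was calculated by van Rossum at one concentration (0.1-10 µM range), each tested 4-5 times.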

Assay [4] concerns the target T4, Alpha-1B adrenergic receptor (Homo sapiens, UniProt P35368).
T4 sequence (P35368 whole entry): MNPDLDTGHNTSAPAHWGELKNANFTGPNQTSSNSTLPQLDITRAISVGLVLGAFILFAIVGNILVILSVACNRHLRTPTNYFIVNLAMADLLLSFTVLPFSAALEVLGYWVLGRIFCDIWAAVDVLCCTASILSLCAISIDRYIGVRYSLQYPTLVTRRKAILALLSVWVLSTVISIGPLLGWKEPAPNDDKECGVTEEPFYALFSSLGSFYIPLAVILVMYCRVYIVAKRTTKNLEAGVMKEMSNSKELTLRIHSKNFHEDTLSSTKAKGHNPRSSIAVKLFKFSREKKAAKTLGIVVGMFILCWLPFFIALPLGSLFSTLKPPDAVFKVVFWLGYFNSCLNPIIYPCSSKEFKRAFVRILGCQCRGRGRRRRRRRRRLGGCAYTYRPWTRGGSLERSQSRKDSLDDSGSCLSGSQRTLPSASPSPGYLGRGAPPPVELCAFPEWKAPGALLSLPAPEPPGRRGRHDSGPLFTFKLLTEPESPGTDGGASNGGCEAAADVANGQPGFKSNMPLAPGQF
Description: Binding affinity measured in CHO cells expressing human cloned Alpha-1B adrenergic receptor expressed as pKi. Format: cell-based.

Assay [5] addresses T5, Alpha-1B adrenergic receptor (Rattus norvegicus) (UniProt P15823).
T5 sequence (whole entry): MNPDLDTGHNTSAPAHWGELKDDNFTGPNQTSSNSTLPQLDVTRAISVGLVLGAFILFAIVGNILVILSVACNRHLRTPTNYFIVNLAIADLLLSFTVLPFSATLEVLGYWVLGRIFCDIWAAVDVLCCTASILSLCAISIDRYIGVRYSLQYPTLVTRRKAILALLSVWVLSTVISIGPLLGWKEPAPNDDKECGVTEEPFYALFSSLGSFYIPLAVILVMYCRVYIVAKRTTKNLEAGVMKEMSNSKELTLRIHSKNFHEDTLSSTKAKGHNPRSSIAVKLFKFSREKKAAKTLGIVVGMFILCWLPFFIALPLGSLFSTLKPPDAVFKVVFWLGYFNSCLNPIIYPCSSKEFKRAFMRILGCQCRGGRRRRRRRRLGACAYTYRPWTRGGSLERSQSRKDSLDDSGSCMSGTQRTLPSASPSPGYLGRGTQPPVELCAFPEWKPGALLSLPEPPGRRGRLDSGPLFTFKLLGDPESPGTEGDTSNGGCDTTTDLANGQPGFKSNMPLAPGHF
Description: Affinity was evaluated against Alpha-1B adrenoceptor in isolated rat spleen expressed as pKB. Format: tissue-based. In short, it runs like this:
as §1

Assay [6] has as its target T6, Alpha-1A adrenergic receptor (Rattus norvegicus) (UniProt P43140).
T6 sequence (whole entry): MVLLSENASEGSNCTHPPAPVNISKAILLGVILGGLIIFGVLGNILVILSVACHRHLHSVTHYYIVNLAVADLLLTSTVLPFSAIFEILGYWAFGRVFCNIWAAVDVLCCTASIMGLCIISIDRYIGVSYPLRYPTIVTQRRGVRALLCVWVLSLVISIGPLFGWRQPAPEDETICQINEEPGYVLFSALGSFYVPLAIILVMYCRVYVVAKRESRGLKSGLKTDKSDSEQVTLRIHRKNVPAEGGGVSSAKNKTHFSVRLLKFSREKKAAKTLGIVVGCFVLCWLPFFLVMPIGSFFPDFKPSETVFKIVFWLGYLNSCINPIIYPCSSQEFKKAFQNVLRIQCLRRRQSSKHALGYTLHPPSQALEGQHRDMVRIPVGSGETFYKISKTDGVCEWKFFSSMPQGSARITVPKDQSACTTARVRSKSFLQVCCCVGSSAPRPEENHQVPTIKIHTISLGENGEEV
The following applies: Vas deferens.

Assay [7] addresses T5, Alpha-1B adrenergic receptor (Rattus norvegicus). Description: Affinity was evaluated against Alpha-1B adrenergic receptor in isolated rat spleen expressed as pKB. The assay is classed as tissue-based. The procedure, abridged: as §1
The target of assay [8] is T3, Alpha-1D adrenergic receptor (Rattus norvegicus). Particulars: Aorta.

For the compound `COc1cc2nc3c(c(N)c2cc1OC)CCC(CNC(=O)c1ccccc1C(F)(F)F)C3` (configuration not stated), the inhibition constant Ki – broadly, a dissociation constant, usually derived from enzyme kinetics or from competition with a known ligand – in assay [1] is 24.5 nM; in assay [2], 288 nM; in assay [4], 7.41 nM. Besides, the pKB (in general, the KB on a negative log10 scale, so that one unit is a factor of ten) in assay [3] is 6.85; in assay [5], 7.33; in assay [6] it was 6.47.
On to `COc1cc2nc3c(c(O)c2cc1OC)CCC(CNCCOc1c(OC)cccc1OC)C3` (configuration not stated), for which the Ki in assay [1] is 389 nM; in assay [2], 1700 nM; in assay [4] it was 219 nM. The figures for the negative logarithm of the KB (pKB) in assay [3], in assay [5] and in assay [6] were 5.92, 7.05 and 6.24, respectively.
On to `COc1cc2nc3c(c(N)c2cc1OC)CCC(CNC(=O)c1ccccc1)C3` (configuration not stated), for which the figures for the pKB in assay [3], in assay [5] and in assay [6] were 6.63, 7.19 and 6.67, respectively.
For the compound `COc1cc2nc3c(c(N)c2cc1OC)CCC(CNC(=O)c1ccc(C(F)(F)F)cc1)C3` (configuration not stated), the values for the inhibitory constant (Ki) in assay [1], in assay [2] and in assay [4] were 19.1 nM, 85.1 nM and 8.91 nM, respectively. The negative-log KB (pKB) in assay [3] came out at 6.67; in assay [5] it was 7.2; in assay [6], 6.08.
For `COc1cc2nc3c(c(N)c2cc1OC)CC(CNC(=O)c1ccco1)C3` (configuration not stated), the figures for the Ki in assay [1], in assay [2] and in assay [4] were 200 nM, 158 nM and 79.4 nM, respectively. Further, the pKB in assay [3] was found to be 6.11; in assay [5], 6.82; in assay [6], 6.26.
For `COc1cc2nc3c(c(N)c2cc1OC)CCC(CNC(=O)c1ccco1)C3` (configuration not stated), the inhibition constant (Ki) in assay [1] is 15.8 nM; in assay [2], 95.5 nM; in assay [4], 12.3 nM. Besides, the figures for the pKB in assay [7], in assay [8] and in assay [6] were 7.3, 7.47 and 6.52, respectively.
Regarding `COc1cc2nc3c(c(O)c2cc1OC)CCC(CNC(=O)c1ccco1)C3` (configuration not stated), the Ki is 1150 nM in assay [1], 2570 nM in assay [2] and 295 nM in assay [4]. Besides, the negative logarithm of the KB (pKB) in assay [5] was found to be 6.95; in assay [8] it was 6.41; in assay [6], 5.76.
Consider `COc1cc2nc3c(c(N)c2cc1OC)CCC(CNCCOc1c(OC)cccc1OC)C3` (configuration not stated), for which the Ki in assay [1] is 200 nM; in assay [2] it was 977 nM; in assay [4], 39.8 nM. For the same compound, the figures for the negative-log KB (pKB) in assay [5], in assay [8] and in assay [6] were 7.2, 6.39 and 5.7, respectively.
Consider `COc1cc2nc3c(c(N)c2cc1OC)CCC(CNC(=O)c1cccc(C(F)(F)F)c1)C3` (configuration not stated), for which the Ki in assay [1] was 25.1 nM; in assay [2], 31.6 nM; in assay [4] it was 12.6 nM. The negative-log KB (pKB) in assay [3] amounted to 7.58; in assay [5], 7.36; in assay [6] it was 7.16.
As to `COc1cccc(OC)c1OCCNCC1COc2ccccc2O1` (configuration not stated), the negative logarithm of the KB (pKB) worked out at 8.2 in assay [5], 8.85 in assay [8] and 9.48 in assay [6].
For `COc1cc2nc3c(c(N)c2cc1OC)CCCC(CNC(=O)c1ccco1)C3` (configuration not stated), in that order: 6.92, 6.94 and 6.34.
